# NSD2 inh = inhibitors of human histone methyltransferase NSD2; O96028; NSD2 peptide methylation, AlphaScreen, 120 min; actives 0.54% (n = 310,000); inhibition, % at 12.5 µM; in the data active = inhibition above about 50%
# Target sequence (O96028 whole entry, looked up): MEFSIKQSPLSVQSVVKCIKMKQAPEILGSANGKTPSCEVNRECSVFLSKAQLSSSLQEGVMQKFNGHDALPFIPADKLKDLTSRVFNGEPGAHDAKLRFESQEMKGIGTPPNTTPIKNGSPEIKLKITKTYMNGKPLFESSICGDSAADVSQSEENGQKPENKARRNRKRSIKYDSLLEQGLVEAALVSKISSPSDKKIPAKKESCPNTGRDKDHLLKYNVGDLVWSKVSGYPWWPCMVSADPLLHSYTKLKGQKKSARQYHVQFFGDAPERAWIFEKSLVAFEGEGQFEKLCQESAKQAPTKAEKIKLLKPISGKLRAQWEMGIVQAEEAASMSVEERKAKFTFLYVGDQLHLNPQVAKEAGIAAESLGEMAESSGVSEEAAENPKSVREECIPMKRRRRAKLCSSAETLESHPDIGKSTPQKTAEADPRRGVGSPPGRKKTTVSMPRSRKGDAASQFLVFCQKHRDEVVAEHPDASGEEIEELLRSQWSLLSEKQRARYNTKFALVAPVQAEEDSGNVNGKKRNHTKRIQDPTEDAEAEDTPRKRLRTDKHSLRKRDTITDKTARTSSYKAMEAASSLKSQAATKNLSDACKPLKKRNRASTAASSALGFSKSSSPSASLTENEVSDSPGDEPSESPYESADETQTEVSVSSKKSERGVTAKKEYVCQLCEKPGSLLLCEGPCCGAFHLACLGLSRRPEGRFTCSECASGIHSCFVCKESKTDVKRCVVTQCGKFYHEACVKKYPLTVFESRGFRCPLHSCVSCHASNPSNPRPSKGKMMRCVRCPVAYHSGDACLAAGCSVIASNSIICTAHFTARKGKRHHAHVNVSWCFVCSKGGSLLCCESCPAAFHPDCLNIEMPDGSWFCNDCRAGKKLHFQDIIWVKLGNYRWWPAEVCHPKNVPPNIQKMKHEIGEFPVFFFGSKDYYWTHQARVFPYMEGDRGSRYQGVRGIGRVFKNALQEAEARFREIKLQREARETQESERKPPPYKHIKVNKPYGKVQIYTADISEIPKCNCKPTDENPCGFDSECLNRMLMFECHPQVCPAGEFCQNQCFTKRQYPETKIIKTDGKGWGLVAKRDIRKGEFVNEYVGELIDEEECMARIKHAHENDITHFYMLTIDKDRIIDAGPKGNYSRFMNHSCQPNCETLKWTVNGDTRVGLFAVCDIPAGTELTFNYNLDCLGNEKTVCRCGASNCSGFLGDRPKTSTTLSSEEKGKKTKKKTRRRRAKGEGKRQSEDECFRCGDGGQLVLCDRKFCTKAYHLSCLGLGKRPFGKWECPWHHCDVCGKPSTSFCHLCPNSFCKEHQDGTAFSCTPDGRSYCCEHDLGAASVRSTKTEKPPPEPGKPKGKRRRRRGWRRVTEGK
# SIRT5 inh = blocks human SIRT5 desuccinylation of peptide; Q9NXA8; Purified SirT5, succinyl-peptide AMC, trypsin-coupled fluorescence; inhibition, % at 15 µM; actives 1.1% (n = 330,000); AID 652115; in the data active = inhibition above about 15%
# FGF22 binding = binders of recombinant human FGF22 by thermal shift; Q9HCT0; SYPRO orange fluorescence; percent of sucrose octasulfate shift, DMSO zero; actives 1.5% (n = 340,000); AID 651658; activity (Tm shift, normalised), % at 9.99 µM;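 active = mean Tm shift, scaled 0 neutral to 100 positive control, at about 1.3% or above, every replicate too, limit read from the data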
# UCH37 inh = human UCH37 deubiquitinating enzyme inhibition | inhibition, % (concentration not given with the values) | Q9Y5K5 | AID 588478 | actives 0.33% (n = 330,000) | purified proteasome/UCH37, Ub-AMC cleavage fluorescence;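 active = mean inhibition over replicate wells above about 20%, limit read from the data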;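 note: 0% = compound-free wells with enzyme and 100% = wells lacking proteasome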
#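 Signal – fluorescence, ex 355 nm, em 460 nm · System – Proteasome-bound UCH37 · Input – 0.15 nM proteasome as dispensed · Timing – 30 min preincubation with enzyme, 25 min cleavage at room temperature · Read-out basis – percent inhibition of cleavage signal versus uninhibited and no-proteasome wells · Medium – Tris-HCl pH 7.4 with ATP-MgCl2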
# Casp6 inh = blocks human caspase-6 cleavage activity; actives 0.53% (n = 350,000); purified caspase-6, Z-VEID-R110 cleavage fluorescence; AID 686996; inhibition, % at 12.5 µM;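 active = mean inhibition across replicates at least about 35%, with every replicate also reaching that limit, limit read from the data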;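 note: 0% = median of neutral control wells and 100% = no fluorescence left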
# Alpha artifact = AlphaScreen assay artifact in NSD2 counter-screen; shares compounds with NSD2 inh; AlphaScreen artifact counterscreen, preloaded methylated H4 peptide; AC35, µM (highest dose often 10 µM), inactives show at the highest dose activity change, negative = signal loss; actives 9.4% (n = 1,500); call rule not given here
# Starred values were filed as active, the others as inactive; i = inactive; nt = no result given. Most compounds without a hit are left out; they make up all but 2.6% or so of the library.
SMILES,NSD2 inh,SIRT5 inh,FGF22 binding,UCH37 inh,Casp6 inh,Alpha artifact
COc1ccc(COc2ncnc3ccc(Br)cc23)cc1F,122*,-4,0,0,-2,-3%
C=CCC1C=C(Cc2ccccc2)CC(CC=C)N1 (stereo not given),54*,-4,0,4,3,-4%
COC(=O)C[C@H]1CC[C@H]2[C@H](COc3ccc(NC(=O)NC(C)C)cc3C(=O)N2C)O1,nt,4,1,nt,0,nt
O=S(=O)(Nc1cc(Sc2cccc3cccnc23)c(O)c2ccccc12)c1ccccc1,56*,0,0,nt,-1,-13%
O=C(CC1S/C(=N/N=Cc2cccnc2)NC1=O)Nc1ccccc1 (stereo not given),nt,nt,nt,8,nt,nt
CCOc1ccc(NC(=O)CSc2nnc(C34CC5CC(CC(C5)C3)C4)n2C)cc1,69*,nt,nt,2,nt,-2%
C[C@H](CO)N1C[C@H](C)[C@@H](CN(C)Cc2ccccc2)Oc2cc(/C=C/c3ccccc3)ccc2S1(=O)=O,nt,-4,0,nt,-1,nt
Cc1cccc2c1NC(=O)C2=O,33,nt,1,2,28,nt
CS(=O)(=O)Nc1ccc2c(c1)[C@H]1C[C@@H](CC(=O)NCCc3ccccc3)O[C@H](CO)[C@H]1O2,nt,0,0,nt,0,nt
CCCC(=O)N1CCC2(CC1)CN(C(C)=O)[C@H](CO)c1c2c2ccc(OC)cc2n1C,nt,-3,0,nt,-1,nt
CC(C)(C)/C=N/NC(=O)CNC(=O)c1ccc2c(c1)OCCO2,50*,-4,0,nt,7,-4%
Cc1nn(-c2ccccn2)c2c1C(=O)C(Br)CC2 (stereo not given),100*,nt,nt,1,nt,-1%
O=S(=O)(Nc1nc(-c2ccco2)c(-c2ccco2)s1)c1ccc(F)cc1F,100*,9,1,nt,62*,1%
COc1ccccc1-c1ccc([C@H]2[C@@H](CO)N3CCCCN(Cc4ccncc4)C[C@@H]23)cc1,nt,-7,0,nt,2,nt
Cc1cccc(NC(=S)N2CCN(c3ccccc3F)CC2)c1C,57*,1,0,3,2,-5%
CCOC(=O)Cc1csc(NC(=O)COc2ccccc2)n1,0,nt,nt,0,nt,nt
CC(C)C1C(=O)N(Cc2cn(Cc3ccco3)nn2)CCS(=O)(=O)N1Cc1ccc(-c2cccc(N(C)C)c2)cc1 (stereo not given),nt,nt,1,nt,-4,nt
C[C@@H]1CCCCO[C@H](CN(C)S(C)(=O)=O)[C@H](C)CN([C@@H](C)CO)C(=O)c2cc(NS(=O)(=O)c3ccccc3)ccc2O1,nt,9,-1,nt,1,nt
C[C@@H]1CN([C@H](C)CO)C(=O)c2cc(NS(=O)(=O)c3ccc(Cl)cc3)ccc2O[C@@H]1CN(C)Cc1ccc2c(c1)OCO2,nt,4,0,nt,1,nt
COc1cc(N(C)C)ccc1C=c1c2ccccc2n2c1cc(-c1ccccc1)[n+]2C,85*,4,-1,nt,61*,1.5µM*
NC(=O)c1nsc(C(=O)N(c2ccccc2)C(C(=O)NCC2CCCO2)c2ccc3ncccc3c2)c1N (stereo not given),59*,-3,0,-144,2,6%
CN(C)CCNc1nc(-c2ccco2)c2c(c1C#N)CC(C)(C)OC2,127*,nt,nt,-117,nt,-1%
Cc1nnc(SCC(=O)NN=Cc2cn(-c3ccccc3)nc2-c2ccccc2)n1-c1ccccc1,nt,nt,nt,1,nt,nt
COc1cc(C=NNC(=O)c2cc(-c3ccc4c(c3)OCO4)n[nH]2)ccc1O,nt,nt,nt,4,nt,nt
CCC(=O)Nc1ccc2c(c1)OC[C@@H](C)N(Cc1ccccc1)C[C@@H](C)[C@H](OC)CN(C)C2=O,nt,2,0,nt,-1,nt
SMILES,NSD2 inh,SIRT5 inh,FGF22 binding,UCH37 inh,Casp6 inh,Alpha artifact
O=C(O)CN1C(=O)/C(=C/C=C/c2ccccc2)SC1=S,8,2,1,13,3,nt
COc1ccc(-c2ncncc2-c2ccccc2)c(O)c1,68*,-4,0,1,6,-2%
O=C(C[C@@H]1C=C[C@@H](NC(=O)c2ccncc2)[C@H](CO)O1)Nc1ccc(-c2ccccc2)cc1,nt,-6,0,nt,0,nt
CCC(C)N(C(=O)COC(=O)CSc1ccc(C)c(C)c1)C1CCS(=O)(=O)C1 (stereo not given),-4,-1,0,1,-134,nt
COc1cc(NS(=O)(=O)c2ccc(NC(=S)NC(=O)/C=C/c3ccco3)cc2)ncn1,150*,-2,0,8,20,-4%
CC(C)NC(=O)Nc1ccc2c(c1)C(=O)N([C@@H](C)CO)C[C@H](C)[C@@H](CN(C)S(=O)(=O)c1ccc(F)cc1)OCCCC[C@H](C)O2,nt,-6,0,nt,-1,nt
O=C(CSc1nc(-c2ccccc2)c(-c2ccccc2)o1)Nc1nnc(-c2ccccc2)s1,76*,nt,nt,-3,nt,2%
O=C(NN=Cc1ccco1)c1csc2c1CCCC2,nt,nt,nt,4,nt,nt
CCOC(=O)C1CCN(c2nc(N)c3c(N)nc(SCC(=O)O)cc3c2C#N)CC1,101*,11,-1,-108,65*,-6%
COC(=O)[C@@]1(Cc2ccc(F)cc2)[C@H]2c3cc(C(=O)N(C)C)n(Cc4cc(F)cc5c4OCOC5)c3C[C@H]2CN1C(=O)c1ccccc1,nt,-3,0,nt,-1,nt
CC(Oc1ccc(Cl)cc1Cl)C(=O)NC(Cc1ccccc1)C(=O)O (stereo not given),53*,-1,0,3,-1,2%
Cc1ccccc1NCC(=O)Nc1cc(S(=O)(=O)N2CCCCC2)ccc1C,57*,3,0,1,-2,-7%
CN(C1=C(N2CCOCC2)C(=O)c2ccccc2C1=O)c1ccccc1,76*,nt,nt,7,nt,2.9µM*
O=C(N/N=C/c1sc(=O)[nH]c1-[n+]1ccccc1)c1ccccc1[O-],-21,6,0,nt,5,nt
COc1ccc(NC(=O)c2ccc(F)c(F)c2)c2ccccc12,54*,-4,0,4,-1,0%
O=C(NCc1cc(C(F)(F)F)ccc1Cl)c1cccc2c1C(=O)c1ccc(N3CCC(N4CCCCC4)CC3)cc1S2(=O)=O,nt,-1,0,nt,-5,nt
CCN(CC)CCCN(Cc1cc2cc(OC)c(OC)cc2[nH]c1=O)C(=O)Nc1ccccc1,51*,nt,nt,-42,nt,0%
CC(C)C(=O)NN(C(=O)c1ccccc1)c1ccccc1,-1,7,0,3,-3,nt
COCCCNC(=O)c1ccc2c3c(onc13)-c1ccccc1C2=O,53*,nt,nt,24*,nt,-14%
COc1cccc(C=NNC(=O)c2cc3c(OC)c(OC)ccc3[nH]2)c1OC,nt,nt,nt,-5,nt,nt
O=C1NC2=C(CCc3ccccc32)C(c2ccccc2)N1 (stereo not given),93*,-6,0,-29,-3,-2%
CCOC(=O)Nc1cc(C(=O)OC)ccc1C,119*,-3,nt,0,-1,5%
CC(=O)c1cccc(NC(=O)Cn2cnc(S(=O)(=O)N3CCCCC3)c2)c1,-1,5,0,-1,0,nt
O=C(NCC[C@H]1CC[C@@H](NS(=O)(=O)Cc2ccccc2)[C@H](CO)O1)C1CCCC1,nt,5,0,nt,-2,nt
COc1ccc(Cc2c(-c3ccccc3)nc3ccc(C)cn23)c(C)c1,nt,-2,0,nt,8,nt
Cc1cc(C([O-])=C(C(=S)Nc2ccc(F)cc2)[n+]2ccccc2)c(C)n1-c1ccc(F)cc1,3,-2,0,8,15,nt

# Screening data: PubChem, several laboratories
